According to ChEMBL document CHEMBL5661979, “Pharmacological inhibition of BMK1 suppresses tumor growth through promyelocytic leukemia protein” (Cancer Cell, 2010):
pIC50: −log10 of the molar value. The source made the active and inactive calls. No cut-off for these calls is given here.

Tests used:
[1] = target: Cyclin-dependent kinase 16 (Homo sapiens, UniProt Q00536); test: Inhibition of PCTAIRE1 in human HeLa cells lysate at 2 uM pre incubated for 15 mins followed by ADP acyl phosphate probe addition and measured after 10 mins by LC-MS/MS analysis relative to control; type: subcellular; conditions: time 25.0 min
[2] = target: T1, p38 delta/gamma (Homo sapiens) (UniProt O15264+P53778); test: Inhibition of p38d/p38g in human HeLa cells lysate at 2 uM pre incubated for 15 mins followed by ATP acyl phosphate probe addition and measured after 10 mins by LC-MS/MS analysis relative to control; type: subcellular; conditions: time 25.0 min
[3] = Inhibition of PCTAIRE2/3 in human HeLa cells lysate at 2 uM pre incubated for 15 mins followed by ADP acyl phosphate probe addition and measured after 10 mins by LC-MS/MS analysis relative to control; conditions: 25 min, condition cancer
[4] = target: Tyrosine-protein kinase Fyn (Homo sapiens, UniProt P06241); test: Inhibition of FYN in human HeLa cells lysate pre incubated for 15 mins followed by ADP acyl phosphate probe addition and measured after 10 mins by LC-MS/MS analysis; type: subcellular
[5] = target: Serine/threonine-protein kinase Aurora (Homo sapiens, UniProt Q96GD4+Q9UQB9+O14965); test: Inhibition of AurA/AurB/AurC in human HeLa cells lysate at 50 uM pre incubated for 15 mins followed by ATP acyl phosphate probe addition and measured after 10 mins by LC-MS/MS analysis relative to control; type: subcellular; conditions: time 25.0 min
In short: (§1)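 KiNativ-type profiling in HeLa lysate (5 mg/mL total protein). Lysate preincubated 15 min with inhibitor at 50, 10, 2, 0.8 or 0 μM, then ATP or ADP acylphosphate probe added (5 μM final) for 10 min. Reaction stopped with urea and analysed by targeted MS, using up to four fragment ions per kinase peptide-probe conjugate. % inhibition calculated against untreated lysate. Duplicate reactions.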

[6] = target: T2, Dual specificity mitogen-activated protein kinase kinase 6 (Homo sapiens) (UniProt P52564); test: Inhibition of MAP2K6 in human HeLa cells lysate at 2 uM pre incubated for 15 mins followed by ATP acyl phosphate probe addition and measured after 10 mins by LC-MS/MS analysis relative to control; type: subcellular; conditions: time 25.0 min
T2 sequence (whole entry): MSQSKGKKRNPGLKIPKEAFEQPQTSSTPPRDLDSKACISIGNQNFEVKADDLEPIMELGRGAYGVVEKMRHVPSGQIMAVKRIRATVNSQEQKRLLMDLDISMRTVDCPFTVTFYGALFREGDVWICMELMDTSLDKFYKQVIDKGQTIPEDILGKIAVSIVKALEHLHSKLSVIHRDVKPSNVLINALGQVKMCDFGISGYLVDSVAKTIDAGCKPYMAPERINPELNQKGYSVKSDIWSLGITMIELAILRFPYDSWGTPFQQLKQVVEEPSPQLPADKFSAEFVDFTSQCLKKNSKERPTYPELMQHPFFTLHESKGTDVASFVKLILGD

[7] = target: Protein kinase C theta type (Homo sapiens, UniProt Q04759); test: Inhibition of PKCtheta in human HeLa cells lysate at 50 uM pre incubated for 15 mins followed by ATP acyl phosphate probe addition and measured after 10 mins by LC-MS/MS analysis relative to control; type: subcellular; conditions: time 25.0 min
[8] = target: 3-phosphoinositide-dependent protein kinase 1 (Homo sapiens, UniProt O15530); test: Inhibition of PDK1 in human HeLa cells lysate pre incubated for 15 mins followed by ADP acyl phosphate probe addition and measured after 10 mins by LC-MS/MS analysis; type: subcellular
[9] = target: Serine/threonine-protein kinase D3 (Homo sapiens, UniProt O94806); test: Inhibition of PKD3 in human HeLa cells lysate pre incubated for 15 mins followed by ADP acyl phosphate probe addition and measured after 10 mins by LC-MS/MS analysis; type: subcellular
[10] = target: Phosphatidylinositol 4-kinase beta (Homo sapiens, UniProt Q9UBF8); test: Inhibition of PIK4CB in human HeLa cells lysate at 50 uM pre incubated for 15 mins followed by ATP acyl phosphate probe addition and measured after 10 mins by LC-MS/MS analysis relative to control; type: subcellular; conditions: time 25.0 min
[11] = target: Serine/threonine-protein kinase MRCK beta (Homo sapiens, UniProt Q9Y5S2); test: Inhibition of MRCKB in human HeLa cells lysate pre incubated for 15 mins followed by ATP acyl phosphate probe addition and measured after 10 mins by LC-MS/MS analysis; type: subcellular
[12] = target: Serine/threonine-protein kinase 38 (Homo sapiens, UniProt Q15208); test: Inhibition of NDR1 in human HeLa cells lysate pre incubated for 15 mins followed by ATP acyl phosphate probe addition and measured after 10 mins by LC-MS/MS analysis; type: subcellular
[13] = target: Serine/threonine-protein kinase DCLK2 (Homo sapiens) (UniProt Q8N568); test: Inhibition of DCAMKL2 (unknown origin) assessed as remaining activity at 10 uM by ATP-competition binding assay relative to control
HeLa = test: Antiproliferative activity against human HeLa cells assessed as reduction in cell viability at 5 uM after 48 hrs by MTT assay; type: functional, cell-based
In short: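 HeLa cells were infected with empty adenovirus or adenovirus encoding dominant-negative BMK1(AEF). After 24 hr they were treated with or without 5 μM drug for 48 hr and read by MTT. % growth inhibition = (1 − MTT of group / MTT of Ad-EV-only cells) × 100. n = 3.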

[14] = target: Glycogen synthase kinase-3 alpha (Homo sapiens, UniProt P49840); test: Inhibition of GSK3A in human HeLa cells lysate at 50 uM pre incubated for 15 mins followed by ATP acyl phosphate probe addition and measured after 10 mins by LC-MS/MS analysis relative to control; type: subcellular; conditions: time 25.0 min
[15] = target: T1, p38 delta/gamma (Homo sapiens); test: Inhibition of p38d/p38g in human HeLa cells lysate at 10 uM pre incubated for 15 mins followed by ATP acyl phosphate probe addition and measured after 10 mins by LC-MS/MS analysis relative to control; type: subcellular; conditions: time 25.0 min
[16] = MRT in Sprague-Dawley rat at 2 mg/kg, po measured up to 8 hrs by LC-MS/MS analysis; type: ADME, organism-based; conditions: in vivo
[17] = target: T3, Aurora kinase A (Homo sapiens) (UniProt O14965); test: Inhibition of AurA in human HeLa cells lysate at 50 uM pre incubated for 15 mins followed by ATP acyl phosphate probe addition and measured after 10 mins by LC-MS/MS analysis relative to control; type: subcellular; conditions: time 25.0 min; in short: as §1
T3 sequence (whole entry): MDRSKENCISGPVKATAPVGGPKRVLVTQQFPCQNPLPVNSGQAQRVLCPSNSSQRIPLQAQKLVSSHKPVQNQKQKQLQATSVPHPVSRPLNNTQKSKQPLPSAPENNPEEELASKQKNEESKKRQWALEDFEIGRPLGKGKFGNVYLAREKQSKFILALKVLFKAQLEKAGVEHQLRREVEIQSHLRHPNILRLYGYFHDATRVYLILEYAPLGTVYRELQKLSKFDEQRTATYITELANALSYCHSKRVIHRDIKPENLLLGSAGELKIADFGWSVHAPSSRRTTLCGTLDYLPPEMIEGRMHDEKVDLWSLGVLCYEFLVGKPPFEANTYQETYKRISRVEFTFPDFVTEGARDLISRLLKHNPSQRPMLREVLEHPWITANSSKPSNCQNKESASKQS

Chain of Phosphatidylinositol 4-kinase beta (Q9UBF8 2-816 limits assumed): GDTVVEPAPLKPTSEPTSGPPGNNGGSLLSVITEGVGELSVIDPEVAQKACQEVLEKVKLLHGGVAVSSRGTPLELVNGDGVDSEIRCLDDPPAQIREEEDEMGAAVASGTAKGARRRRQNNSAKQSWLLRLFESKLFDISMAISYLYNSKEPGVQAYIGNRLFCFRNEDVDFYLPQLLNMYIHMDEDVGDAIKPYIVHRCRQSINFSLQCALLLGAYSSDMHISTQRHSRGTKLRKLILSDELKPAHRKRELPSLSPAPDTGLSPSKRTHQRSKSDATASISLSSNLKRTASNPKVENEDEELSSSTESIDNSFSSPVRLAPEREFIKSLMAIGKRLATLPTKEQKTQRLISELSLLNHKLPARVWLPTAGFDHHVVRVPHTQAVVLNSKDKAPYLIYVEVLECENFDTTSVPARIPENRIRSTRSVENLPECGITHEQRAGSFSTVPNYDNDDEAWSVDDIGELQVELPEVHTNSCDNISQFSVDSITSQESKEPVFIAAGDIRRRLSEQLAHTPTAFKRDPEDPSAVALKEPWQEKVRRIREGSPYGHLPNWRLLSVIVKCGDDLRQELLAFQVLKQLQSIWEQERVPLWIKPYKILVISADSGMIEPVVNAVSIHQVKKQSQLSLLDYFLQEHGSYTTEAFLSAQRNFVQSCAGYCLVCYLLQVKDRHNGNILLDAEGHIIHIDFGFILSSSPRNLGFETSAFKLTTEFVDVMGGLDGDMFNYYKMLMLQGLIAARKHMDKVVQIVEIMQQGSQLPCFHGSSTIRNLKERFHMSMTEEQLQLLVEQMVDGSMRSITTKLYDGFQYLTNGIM
Chain of Serine/threonine-protein kinase D3 (O94806 whole entry): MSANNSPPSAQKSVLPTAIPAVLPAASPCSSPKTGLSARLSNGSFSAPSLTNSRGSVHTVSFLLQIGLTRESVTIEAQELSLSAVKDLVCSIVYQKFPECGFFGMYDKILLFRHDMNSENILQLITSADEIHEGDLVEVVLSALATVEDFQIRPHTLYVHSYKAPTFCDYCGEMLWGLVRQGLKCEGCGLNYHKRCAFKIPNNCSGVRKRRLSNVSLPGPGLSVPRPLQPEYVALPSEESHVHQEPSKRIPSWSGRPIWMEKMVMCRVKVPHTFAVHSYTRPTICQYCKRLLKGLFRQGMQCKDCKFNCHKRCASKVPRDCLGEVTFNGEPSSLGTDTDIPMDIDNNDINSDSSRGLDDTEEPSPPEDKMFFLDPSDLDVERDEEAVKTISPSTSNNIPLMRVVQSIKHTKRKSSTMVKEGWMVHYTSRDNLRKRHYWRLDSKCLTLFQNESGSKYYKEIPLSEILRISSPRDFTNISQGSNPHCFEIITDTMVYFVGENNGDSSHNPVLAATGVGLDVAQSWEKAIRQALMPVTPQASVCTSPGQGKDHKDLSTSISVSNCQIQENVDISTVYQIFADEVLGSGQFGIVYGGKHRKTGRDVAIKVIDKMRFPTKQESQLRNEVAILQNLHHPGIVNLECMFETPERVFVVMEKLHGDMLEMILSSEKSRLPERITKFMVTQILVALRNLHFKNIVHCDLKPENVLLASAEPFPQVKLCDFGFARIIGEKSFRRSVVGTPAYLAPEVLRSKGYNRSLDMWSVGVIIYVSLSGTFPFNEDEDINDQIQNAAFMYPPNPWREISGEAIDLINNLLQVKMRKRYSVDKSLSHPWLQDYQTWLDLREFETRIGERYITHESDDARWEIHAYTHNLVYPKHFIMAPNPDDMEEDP
Chain of Serine/threonine-protein kinase DCLK2 (Homo sapiens) (Q8N568 whole entry): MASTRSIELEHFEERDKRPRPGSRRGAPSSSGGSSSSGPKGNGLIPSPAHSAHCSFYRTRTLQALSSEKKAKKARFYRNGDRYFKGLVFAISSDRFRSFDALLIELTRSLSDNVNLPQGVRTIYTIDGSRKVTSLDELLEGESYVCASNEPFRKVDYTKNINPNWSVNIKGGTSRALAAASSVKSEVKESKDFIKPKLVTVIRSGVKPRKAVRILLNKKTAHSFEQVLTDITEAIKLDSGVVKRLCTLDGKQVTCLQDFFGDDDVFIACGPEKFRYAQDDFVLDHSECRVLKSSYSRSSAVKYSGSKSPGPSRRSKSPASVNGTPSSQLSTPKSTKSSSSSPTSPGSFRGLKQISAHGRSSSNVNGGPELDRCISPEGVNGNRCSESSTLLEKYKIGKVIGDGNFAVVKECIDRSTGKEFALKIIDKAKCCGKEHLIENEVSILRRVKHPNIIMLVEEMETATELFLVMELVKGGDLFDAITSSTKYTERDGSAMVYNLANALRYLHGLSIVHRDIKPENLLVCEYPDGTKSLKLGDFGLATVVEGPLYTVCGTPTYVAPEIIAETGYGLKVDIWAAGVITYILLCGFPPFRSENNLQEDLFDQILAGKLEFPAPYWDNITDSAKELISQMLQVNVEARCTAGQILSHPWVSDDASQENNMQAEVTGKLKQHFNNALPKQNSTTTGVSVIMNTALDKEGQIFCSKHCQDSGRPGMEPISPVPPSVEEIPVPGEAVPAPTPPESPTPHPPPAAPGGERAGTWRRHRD
Chain of Glycogen synthase kinase-3 alpha (P49840 2-483 limits assumed): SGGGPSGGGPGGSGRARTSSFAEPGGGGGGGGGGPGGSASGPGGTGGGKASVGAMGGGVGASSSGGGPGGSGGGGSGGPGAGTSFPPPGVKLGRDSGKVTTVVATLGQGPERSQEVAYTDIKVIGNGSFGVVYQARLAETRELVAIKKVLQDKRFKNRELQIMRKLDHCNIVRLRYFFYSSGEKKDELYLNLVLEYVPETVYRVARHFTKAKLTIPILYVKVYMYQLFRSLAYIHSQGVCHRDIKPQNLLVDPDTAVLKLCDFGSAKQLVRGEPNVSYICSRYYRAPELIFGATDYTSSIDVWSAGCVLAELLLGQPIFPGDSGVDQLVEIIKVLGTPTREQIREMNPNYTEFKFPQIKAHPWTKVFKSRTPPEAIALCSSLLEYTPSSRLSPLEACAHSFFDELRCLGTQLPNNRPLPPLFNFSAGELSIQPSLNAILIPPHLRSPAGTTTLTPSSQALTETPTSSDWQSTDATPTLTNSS
Chain of 3-phosphoinositide-dependent protein kinase 1 (O15530 whole entry): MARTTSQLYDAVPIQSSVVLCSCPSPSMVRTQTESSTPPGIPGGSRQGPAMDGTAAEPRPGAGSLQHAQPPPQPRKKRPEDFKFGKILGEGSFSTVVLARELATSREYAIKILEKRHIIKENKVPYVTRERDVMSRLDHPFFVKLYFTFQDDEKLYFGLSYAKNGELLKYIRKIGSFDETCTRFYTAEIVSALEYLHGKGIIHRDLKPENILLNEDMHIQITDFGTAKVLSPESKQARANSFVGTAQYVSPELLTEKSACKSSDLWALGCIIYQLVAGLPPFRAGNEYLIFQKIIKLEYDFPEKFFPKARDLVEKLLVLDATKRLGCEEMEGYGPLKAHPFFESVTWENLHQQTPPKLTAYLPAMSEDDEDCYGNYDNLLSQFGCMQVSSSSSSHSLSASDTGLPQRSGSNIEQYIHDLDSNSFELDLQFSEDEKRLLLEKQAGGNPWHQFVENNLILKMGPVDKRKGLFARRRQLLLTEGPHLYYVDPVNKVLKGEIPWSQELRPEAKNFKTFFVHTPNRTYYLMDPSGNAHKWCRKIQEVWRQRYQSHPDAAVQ
Chain of Cyclin-dependent kinase 16 (Q00536 whole entry): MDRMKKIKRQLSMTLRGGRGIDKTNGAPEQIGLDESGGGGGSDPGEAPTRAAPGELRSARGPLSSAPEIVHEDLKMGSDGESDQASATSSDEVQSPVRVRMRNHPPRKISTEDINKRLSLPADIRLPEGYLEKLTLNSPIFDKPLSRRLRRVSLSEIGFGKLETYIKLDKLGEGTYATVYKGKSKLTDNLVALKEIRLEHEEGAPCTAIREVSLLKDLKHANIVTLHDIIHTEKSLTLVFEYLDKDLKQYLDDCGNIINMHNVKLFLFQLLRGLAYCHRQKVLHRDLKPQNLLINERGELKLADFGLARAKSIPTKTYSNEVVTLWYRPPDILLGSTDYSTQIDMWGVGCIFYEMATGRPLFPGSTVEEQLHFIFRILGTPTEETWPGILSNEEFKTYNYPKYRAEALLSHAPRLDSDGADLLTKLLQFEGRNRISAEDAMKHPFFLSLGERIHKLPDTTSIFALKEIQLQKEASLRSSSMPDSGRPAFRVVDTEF
Chain of Serine/threonine-protein kinase 38 (Q15208 whole entry): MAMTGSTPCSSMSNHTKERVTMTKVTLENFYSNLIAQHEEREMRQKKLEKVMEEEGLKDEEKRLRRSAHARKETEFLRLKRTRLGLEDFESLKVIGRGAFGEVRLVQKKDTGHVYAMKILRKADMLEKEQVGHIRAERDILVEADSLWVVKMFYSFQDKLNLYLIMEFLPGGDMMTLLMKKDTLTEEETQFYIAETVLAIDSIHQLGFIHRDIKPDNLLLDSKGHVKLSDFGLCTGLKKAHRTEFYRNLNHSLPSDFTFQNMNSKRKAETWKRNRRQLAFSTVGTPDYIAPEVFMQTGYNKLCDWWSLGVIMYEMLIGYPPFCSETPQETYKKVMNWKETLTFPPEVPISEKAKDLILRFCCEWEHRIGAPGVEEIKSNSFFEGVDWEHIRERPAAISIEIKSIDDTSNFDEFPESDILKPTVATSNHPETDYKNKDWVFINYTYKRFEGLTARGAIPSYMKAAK
Chain of Tyrosine-protein kinase Fyn (P06241 whole entry): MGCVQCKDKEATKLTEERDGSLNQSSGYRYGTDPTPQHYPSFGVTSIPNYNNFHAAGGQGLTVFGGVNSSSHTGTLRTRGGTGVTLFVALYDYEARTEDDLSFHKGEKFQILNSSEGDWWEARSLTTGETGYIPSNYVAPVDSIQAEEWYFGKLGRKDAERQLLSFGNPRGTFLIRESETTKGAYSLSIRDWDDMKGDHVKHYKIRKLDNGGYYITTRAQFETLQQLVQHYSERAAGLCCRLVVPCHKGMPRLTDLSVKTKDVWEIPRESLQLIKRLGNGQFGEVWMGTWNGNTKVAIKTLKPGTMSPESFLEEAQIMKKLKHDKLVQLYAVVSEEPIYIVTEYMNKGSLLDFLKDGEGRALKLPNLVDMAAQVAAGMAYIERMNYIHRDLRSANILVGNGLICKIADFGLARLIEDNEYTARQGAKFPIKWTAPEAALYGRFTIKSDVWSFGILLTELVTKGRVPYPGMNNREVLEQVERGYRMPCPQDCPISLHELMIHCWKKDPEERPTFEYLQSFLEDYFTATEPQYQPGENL

CCOc1cc(N2CCC(O)CC2)ccc1Nc1ncc2c(n1)N(C)c1ccccc1C(=O)N2C
inhibition [1]: 17.5% | inhibition [2]: 100% | inhibition at 2 µM [3]: 10.1% | pIC50 [4]: < 4.30 | inhibition [5]: 10.2% | inhibition [6]: -4% | inhibition [7]: 1.8% | pIC50 [8]: < 4.30 | pIC50 [9]: < 4.30 | inhibition [10]: 52.2% | pIC50 [11]: < 4.30 | pIC50 [12]: < 4.30 | Activity [13]: 0.65% | Activity (HeLa): Active | inhibition [14]: 10.4% | inhibition [15]: 100% | MRT [16]: 4.8 h | inhibition [17]: 13.1%
